Laboratory results published in ChEMBL document CHEMBL1144183, “Synthesis and biological affinity of new imidazo- and indol-arylpiperazine derivatives: further validation of a pharmacophore model for alpha(1)-adrenoceptor antagonists” (Bioorg Med Chem Lett, 2008).

Legend:
[1] = species: Rattus norvegicus; assay: Ratio of Ki for 5HT1A receptor in rat cortex membrane to Ki for alpha1 adrenoceptor in rat cortex membrane; assay type: cell membranes
[2] = molecular target: T1, Sodium-dependent serotonin transporter (Homo sapiens, UniProt P31645); assay type: cell membranes
Target sequence in this assay (P31645 whole entry): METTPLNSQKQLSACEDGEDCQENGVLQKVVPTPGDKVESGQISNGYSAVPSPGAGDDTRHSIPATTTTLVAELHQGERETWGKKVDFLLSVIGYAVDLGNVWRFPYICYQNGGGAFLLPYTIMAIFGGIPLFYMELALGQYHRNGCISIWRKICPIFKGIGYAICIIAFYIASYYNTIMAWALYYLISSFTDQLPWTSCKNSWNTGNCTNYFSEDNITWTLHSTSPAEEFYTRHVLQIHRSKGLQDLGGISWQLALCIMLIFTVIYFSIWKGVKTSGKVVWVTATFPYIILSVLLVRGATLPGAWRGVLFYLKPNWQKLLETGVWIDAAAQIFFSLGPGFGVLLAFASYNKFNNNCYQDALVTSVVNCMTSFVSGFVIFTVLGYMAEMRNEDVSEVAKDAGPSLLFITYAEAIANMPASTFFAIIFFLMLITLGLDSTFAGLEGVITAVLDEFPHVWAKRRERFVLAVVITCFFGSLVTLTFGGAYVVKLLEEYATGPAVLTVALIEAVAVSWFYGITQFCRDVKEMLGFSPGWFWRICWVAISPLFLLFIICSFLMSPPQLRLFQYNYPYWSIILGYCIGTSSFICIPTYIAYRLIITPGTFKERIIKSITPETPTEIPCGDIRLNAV

[3] = species: Rattus norvegicus; assay: Ratio of Ki for alpha2 adrenoceptor in rat cortex membrane to Ki for alpha1 adrenoceptor in rat cortex membrane; assay type: cell membranes
[4] = molecular target: T1, Sodium-dependent serotonin transporter; assay: Displacement of [3H]paroxetine from SERT in human platelet membrane at 10 uM; assay type: cell membranes
Outline: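 Compounds were tested at 10 µM, with percent displacement recorded. Where obtainable, Ki was derived from IC50 by Cheng–Prusoff. Assays were run in triplicate.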
Target sequence in this assay (P31645 whole entry, looked up): as the sequence (P31645 whole entry) above

[5] = molecular target: T2, 5-hydroxytryptamine receptor 1A (Rattus norvegicus, UniProt P19327); assay: Displacement of [3H]8-OH-DPAT from 5HT1A receptor in rat cortex membrane; assay type: cell membranes
T2 sequence (P19327 whole entry): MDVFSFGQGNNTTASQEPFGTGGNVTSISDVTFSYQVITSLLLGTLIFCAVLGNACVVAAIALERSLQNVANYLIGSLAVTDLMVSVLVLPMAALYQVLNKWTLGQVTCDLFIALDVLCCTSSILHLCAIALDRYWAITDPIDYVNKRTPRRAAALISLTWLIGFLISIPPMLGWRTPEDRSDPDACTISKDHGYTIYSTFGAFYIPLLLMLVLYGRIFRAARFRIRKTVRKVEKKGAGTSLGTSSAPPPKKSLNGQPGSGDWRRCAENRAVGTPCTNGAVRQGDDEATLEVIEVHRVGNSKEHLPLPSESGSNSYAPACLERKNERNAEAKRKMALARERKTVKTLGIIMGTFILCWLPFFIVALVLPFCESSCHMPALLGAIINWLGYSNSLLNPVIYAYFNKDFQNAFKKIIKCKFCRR
Outline: (§1)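 Competitive radioligand binding on rat cerebral cortex membranes. IC50 was converted to Ki by Cheng–Prusoff, Ki = IC50/(1+[L]/Kd). Ki is the mean of three separate experiments, each run in triplicate.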

[6] = Displacement of [3H]prazosin from alpha1 adrenoceptor in rat cortex membrane; assay type: cell membranes; outline: as §1
[7] = Displacement of [3H]rauwolscine from alpha2 adrenoceptor in rat cortex membrane; assay type: cell membranes; outline: as §1
[8] = molecular target: 5-hydroxytryptamine receptor 2A (Homo sapiens, UniProt P28223); assay: Displacement of [3H]ketanserine from 5HT2A receptor
5-hydroxytryptamine receptor 2A, sequence (P28223 whole entry): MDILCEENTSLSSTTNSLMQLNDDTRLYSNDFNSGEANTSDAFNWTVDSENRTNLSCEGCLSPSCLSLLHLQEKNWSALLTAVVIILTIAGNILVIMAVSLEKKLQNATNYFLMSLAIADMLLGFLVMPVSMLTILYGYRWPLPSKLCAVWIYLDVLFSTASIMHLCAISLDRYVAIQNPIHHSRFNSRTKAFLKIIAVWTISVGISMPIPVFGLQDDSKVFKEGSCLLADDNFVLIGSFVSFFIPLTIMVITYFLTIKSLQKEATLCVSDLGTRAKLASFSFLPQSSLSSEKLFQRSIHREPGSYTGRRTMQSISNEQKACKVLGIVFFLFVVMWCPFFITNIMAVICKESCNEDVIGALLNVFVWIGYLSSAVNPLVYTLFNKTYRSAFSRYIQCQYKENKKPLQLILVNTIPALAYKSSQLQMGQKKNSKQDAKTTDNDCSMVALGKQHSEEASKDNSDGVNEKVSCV

| Compound | Ratio Ki [1] | Ki [2] [nM] | Ratio Ki [3] | Activity [4] [%] | Ki [5] [nM] | Ki [6] [nM] | Ki [7] [nM] | Ki [8] [nM] |
| --- | --- | --- | --- | --- | --- | --- | --- | --- |
| CCOc1ccccc1N1CCN(C(=O)CCCn2nc(-n3ccnc3)ccc2=O)CC1 | 4.57 | > 10000 | 3.57 | 11 | 2250 | 492 | 1760 | – |
| CC(C)Oc1ccccc1N1CCN(C(=O)CCCn2nc(-n3ccnc3)ccc2=O)CC1 | 1.73 | > 10000 | 1.49 | 2 | 1560 | 897 | 1340 | – |
| CC(C)Oc1ccccc1N1CCN(CCNC(=O)Cn2nc(-n3ccnc3)ccc2=O)CC1 | 8.7 | > 10000 | 8.89 | – | 1910 | 220 | 1960 | – |
| COC(=O)[C@H]1[C@H]2C[C@H]3c4[nH]c5ccccc5c4CCN3C[C@H]2CC[C@@H]1O [RAUWOLSCINE] | – | – | – | – | – | – | 4 | – |
| COc1ccccc1N1CCN(CCNC(=O)Cn2nc(-n3ccnc3)ccc2=O)CC1 | 3 | 3460 | 4.3 | – | 2070 | 688 | 2970 | – |
| O=c1ccc(-n2ccnc2)nn1CCCCN1CCN(c2ccc3c(c2)OCCO3)CC1 | 3.73 | > 10000 | 3.9 | 26 | 937 | 251 | 996 | – |
| COc1ccccc1N1CCN(C(=O)CCCn2nc(-n3ccnc3)ccc2=O)CC1 | 0.14 | > 10000 | 0.86 | 3 | 318 | 2190 | 1900 | – |
| CCOc1ccccc1N1CCN(CCNC(=O)Cn2nc(-n3ccnc3)ccc2=O)CC1 | 4.9 | 5980 | 13.4 | – | 1150 | 234 | 3140 | – |
| O=c1ccc(-n2ccnc2)nn1CCCCN1CCN(c2ncccn2)CC1 | 1.25 | > 10000 | 2.2 | 5 | 890 | 710 | 1550 | – |
| O=c1ccc(-n2ccnc2)nn1CCCCN1CCN(c2cccc(C(F)(F)F)c2)CC1 | – | 230 | 5.6 | – | 13 | 118 | 656 | 166 |

Further lines, results first:

| Ratio Ki [1] | Ki [2] [nM] | Ratio Ki [3] | Activity [4] [%] | Ki [5] [nM] | Ki [6] [nM] | Ki [7] [nM] | Ki [8] [nM] | Compound |
| --- | --- | --- | --- | --- | --- | --- | --- | --- |
| 44.8 | 177 | 34 | – | 627 | 14 | 476 | – | O=c1ccc(-n2ccc3ccccc32)nn1CCCCN1CCN(c2ccc3c(c2)OCCO3)CC1 |
| 13.6 | 1040 | 12 | – | 22.8 | 1.7 | 20.1 | – | CC(C)Oc1ccccc1N1CCN(CCCCn2nc(-n3ccc4ccccc43)ccc2=O)CC1 |
| 15.5 | > 10000 | 163 | 15 | 14 | 0.8 | 147 | – | CCOc1ccccc1N1CCN(CCCCn2nc(-n3ccnc3)ccc2=O)CC1 |
| 11.1 | > 10000 | 38.1 | 25 | 210 | 19 | 725 | – | O=c1ccc(-n2ccc3ccccc32)nn1CCCCN1CCN(c2ncccn2)CC1 |
| 17 | > 10000 | 110 | 10 | 6.8 | 0.4 | 44 | – | CC(C)Oc1ccccc1N1CCN(CCCCn2nc(-n3ccnc3)ccc2=O)CC1 |
| 24.7 | 639 | 62.6 | – | 27.7 | 1.1 | 70.1 | – | CCOc1ccccc1N1CCN(CCCCn2nc(-n3ccc4ccccc43)ccc2=O)CC1 |
| 1.03 | 109 | 7.7 | – | 62 | 60 | 462 | 83 | O=c1ccc(-n2ccc3ccccc32)nn1CCCCN1CCN(c2cccc(C(F)(F)F)c2)CC1 |
| – | – | – | – | – | 0.24 | – | – | COc1cc2nc(N3CCN(C(=O)c4ccco4)CC3)nc(N)c2cc1OC [PRAZOSIN] |
